Reference: ChEMBL document CHEMBL4321829, “Chagas Disease Drug Discovery: Multiparametric Lead Optimization against Trypanosoma cruzi in Acylaminobenzothiazole Series” (J Med Chem, 2019)
pIC50: −log10 of the molar value. ≈ marks a conversion by molar mass, not a printed value. Calls of active or inactive are those of the source. No cut-off for these calls is given here.

Assays:
[1] = Drug level in C57BL/6 mouse treated with 50 mg/kg, po N-(5-Fluoro-6-(trifluoromethyl)benzothiazol-2-yl)cyclopropanecarboxamide administered as suspension via gavage assessed as compound formation after 15 mins to 24 hrs by LC-MS/Ms analysis; format: ADME, organism-based; settings: in vivo
Outline: (§1)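 Female C57BL/6 mice (n=3) were gavaged with 50 mg/kg parent compound as a 1% methylcellulose suspension. Whole blood was sampled at 15, 30, 45 min and 1, 2, 4, 8 and 24 h, diluted 1/2 with water and frozen.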

[2] = system: H9c2; experiment: Cytotoxicity against rat H9c2 cells assessed as reduction in cell viability; format: cell-based
[3] = system: Trypanosoma cruzi; experiment: Antitrypanosomal activity against Trypanosoma cruzi Tulahuen trypomastigotes beta-galactosidase infected in rat H9c2 cells measured after 72 hrs by DRAQ5 DNA dye based confocal microscopic analysis; format: functional, organism-based; settings: H9c2, 72 h
[4] = Selectivity index, ratio of IC50 for rat H9c2 cells to IC50 for antitrypanosomal activity against Trypanosoma cruzi Tulahuen trypomastigotes beta-galactosidase infected in rat H9c2 cells; format: toxicity, cell-based; settings: read-out: Ratio IC50
[5] = system: Trypanosoma cruzi; experiment: Antitrypanosomal activity against Trypanosoma cruzi Tulahuen C4 trypomastigotes harboring beta-galactosidase infected in mouse 3T3 cells after 90 mins by luminescence based assay; format: functional, organism-based; settings: Tulahuen C4, NIH3T3, 1.5 h
[6] = Intrinsic clearance in human liver microsomes at 0.5 uM in presence of NADPH measured up to 45 mins by UPLC/MS/MS analysis; format: ADME, Microsome; settings: 0.75 h
Outline: (§2)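 Compound at 0.5 μM was incubated with male CD1 mouse or human liver microsomes (0.5 mg/mL in 50 mM potassium phosphate, pH 7.4). The reaction was started with excess NADPH. Samples were taken at 0 and serial times up to 45 min, quenched in acetonitrile with internal standard and analysed by UPLC/MS/MS. Clint (mL/min/g tissue) was derived from t1/2 of parent remaining. Midazolam was the positive control.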

[7] = Intrinsic clearance in CD-1 mouse liver microsomes at 0.5 uM in presence of NADPH measured up to 45 mins by UPLC/MS/MS analysis; format: ADME, Microsome; settings: 0.75 h; outline: as §2
[8] = Kinetic solubility of compound by charged aerosol detection method; format: physicochemical; settings: read-out: Kinetic_solubility
[9] = Volume of drug distribution at steady state in CD-1 mouse at 5 mg/kg, iv after 5 mins to 24 hrs by LC-MS/MS analysis; format: ADME, organism-based; settings: in vivo, read-out: Vdss
Outline: (§3)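 Male CD-1 mice (n=3) received a 5 mg/kg i.v. bolus in 5% DMSO/20% encapsine in saline. Blood was drawn at 5, 15, 30 min and 1, 2, 4, 8 and 24 h, diluted 1/2 with water and frozen.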

[10] = system: Trypanosoma cruzi; experiment: Antitrypanosomal activity against tdTomato red expressing Trypanosoma cruzi CL trypomastigotes infected in C57BL/6 mouse at 50 mg/kg administered for 2 days and measured after 4 to 6 days post infection; format: functional, organism-based
Outline: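 Baseline footpad fluorescence was imaged on day 2. A single 50 mg/kg dose in 1% carboxymethyl cellulose/0.1% Tween 80 was then given. Imaging was repeated at day 4 or 6. IVA was calculated from the treated versus untreated fluorescence change. Controls were 50 mg/kg benznidazole and untreated mice.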

[11] = Tmax in C57BL/6 mouse at 50 mg/kg, po after 15 mins to 24 hrs by LC-MS/MS analysis; format: ADME, organism-based; settings: in vivo
[12] = AUCt in C57BL/6 mouse at 50 mg/kg, po after 15 mins to 24 hrs by LC-MS/MS analysis; format: ADME, organism-based; design: dose 50 mg/kg, time upper 24 hr, time lower 0.25 hr, route oral; settings: in vivo
[13] = Ratio of drug level in blood to plasma in mouse at 1 uM after 1 hr by LC-MS/MS analysis; format: ADME, cell-free
Outline: (§4)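 Compound at a final 1 μM was mixed into prewarmed mouse or human whole blood at 37 °C. At 0 and 60 min, blood aliquots were lysed with water and matrix-matched with plasma. Samples were precipitated with IS-containing buffer and analysed by LC-MS/MS. The blood/plasma ratio was taken from compound:IS peak-area ratios.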

[14] = Efflux ratio of apparent permeability across […] in MDCK-MDR1 cells at 3 uM after 60 mins by LC-MS/MS analysis; format: ADME, cell-based, Canis lupus familiaris; settings: dog, mdck-mdr1, 1 h
Outline: (§5)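 Papp was measured in MDR1-MDCK monolayers in HBSS at pH 7.4 (n=2), at 3 μM for 60 min. Transport was measured AB and BA, with and without the P-gp inhibitor GF120918. Monolayers were checked by TEER and Lucifer yellow. Analytes were measured by LC-MS/MS as analyte/IS area ratios. Amprenavir, prazosin and propranolol served as references.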

[15] = Apparent permeability in MDCK-MDR1 cells at 3 uM after 60 mins by LC-MS/MS analysis; format: ADME, cell-based, Canis lupus familiaris; settings: dog; outline: as §5
[16] = Protein binding in human plasma at 2 uM after 4 hrs by LC-MS/MS analysis; format: ADME, cell-free
Outline: (§6)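 Equilibrium dialysis was run in RED inserts with mouse or human plasma at a final concentration of 2 μM, in triplicate. The receiver side held PBS at pH 7.4. Plates were incubated for 4 h at 37 °C at about 150 rpm. Samples were matrix-matched, protein-precipitated and analysed by LC-MS/MS. %PPB = 100 − (buffer/plasma × 100).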

[17] = Half life in CD-1 mouse at 5 mg/kg, iv after 5 mins to 24 hrs by LC-MS/MS analysis; format: ADME, organism-based; settings: in vivo; outline: as §3
[18] = Protein binding in mouse plasma at 2 uM after 4 hrs by LC-MS/MS analysis; format: ADME, cell-free; outline: as §6
[19] = Solubility of compound in FASSIF at 1 mg incubated for 4 hrs by HPLC-UV analysis; format: physicochemical
Outline: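 1 mg of solid compound was shaken in 1 mL FaSSIF at pH 6.5, at 900 rpm for 4 h at room temperature. The suspension was filtered and the supernatant quantified by HPLC-UV against a single-point DMSO standard. The dynamic range was 1–1000 μg/mL.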

[20] = AUC in C57BL/6 mouse assessed as 5-Fluoro-6-(trifluoromethyl)benzothiazol-2-amine level at 50 mg/kg, po adminstered via gavage as suspension after 15 mins to 24 hrs by LC-MS/MS analysis; format: ADME, organism-based; design: dose 50 mg/kg, time upper 24 hr, time lower 0.25 hr, route oral; settings: in vivo; outline: as §1
[21] = Cmax in C57BL/6 mouse at 50 mg/kg, po after 15 mins to 24 hrs by LC-MS/MS analysis; format: ADME, organism-based; design: dose 50 mg/kg, route oral; settings: in vivo
[22] = Cmax in C57BL/6 mouse assessed as 5-Fluoro-6-(trifluoromethyl)benzothiazol-2-amine level at 50 mg/kg, po adminstered via gavage as suspension after 15 mins to 24 hrs by LC-MS/MS analysis; format: ADME, organism-based; design: dose 50 mg/kg, route oral; settings: in vivo; outline: as §1
[23] = Clearance in CD-1 mouse at 5 mg/kg, iv after 5 mins to 24 hrs by LC-MS/MS analysis; format: ADME, organism-based; settings: in vivo; outline: as §3
[24] = Ratio of drug level in blood to plasma in human at 1 uM after 1 hr by LC-MS/MS analysis; format: ADME, cell-free; outline: as §4

| Structure (SMILES) | pIC50 [2] | pIC50 [3] | selectivity ratio [4] | also measured |
| --- | --- | --- | --- | --- |
| Nc1nc2cc(F)c(C(F)(F)F)cc2s1 |  |  |  | Drug metabolism [1]: Metabolite_Detected |
| O=C(CCO)Nc1nc2ccc(Cl)cc2s1 | < 4.30 | 4.85 | > 3 |  |
| CC(C)C(=O)Nc1nc2ccc(Cl)cc2s1 | < 4.30 | 6.39 | > 123 |  |
| O=C(Nc1nc2ccc(Cl)cc2s1)C1CC1 | < 4.30 | 6.20 | > 80 | pIC50 [5]: 6.92; CLH [6]: 9.57 mL/min/g; CLH [7]: 2.51 mL/min/g |
| COc1cc2nc(NC(=O)C3CC3)sc2cc1C(F)(F)F | < 4.30 | 4.70 | > 2.5 |  |
| Clc1ccc2nc(NCC3CC3)sc2c1 | < 4.30 | 4.57 | > 2 |  |
| FC(F)(F)c1ccc2nc(N/N=C/C3CC3)sc2c1 | 4.89 | 5.62 | 5 |  |
| O=C(Nc1nc2ccc(C(F)(F)F)cc2s1)C1CC1 | < 4.30 | 7.00 | > 500 | CLH [6]: 0.94 mL/min/g; CLH [7]: 2.71 mL/min/g |
| CCCC(=O)Nc1nc2ccc(Cl)cc2s1 | < 4.30 | 5.33 | > 11 |  |
| CC(C)C(=O)Nc1nc2cc(F)c(C(F)(F)F)cc2s1 | < 4.30 | 6.60 | > 200 |  |
| O=C(Nc1nc2cc(C(F)(F)F)c(F)cc2s1)C1CC1 | 4.34 | 4.46 | 1 |  |
| CN(C)CCCN(C(=O)c1nc2ccccc2s1)c1nc2ccc(F)cc2s1 |  |  |  | pIC50 [5]: 7.00 |
| CCN(C(=O)C1CC1)c1nc2ccc(Cl)cc2s1 | < 4.30 | < 4.30 | 1 |  |
| CNS(=O)(=O)c1cc2sc(NC(=O)C3CC3)nc2cc1F | < 4.30 | 4.59 | > 2 |  |
| CCCCN(C(=O)C1CC1)c1nc2ccc(Cl)cc2s1 | < 4.30 | < 4.30 | 1 |  |
| O=C(Nc1nc2cc(F)c(C(F)(F)F)cc2s1)C1CC1 | < 4.30 | 7.10 | > 630 | solubility kinetic [8]: 36 µM (≈ 11 µg/mL); Vd [9]: 5.73 L/kg; Activity [10]: Active; Tmax [11]: 1.33 h; AUC(0-t) [12]: 31600 ng·h/mL; blood plasma ratio at 1 h, 1 µM [13]: 1.2; Ratio [14]: 1.5; Papp at 1 h, 3 µM [15]: 17.4 ×10⁻⁶ cm/s; PPB [16]: Active; half-life [17]: 0.97 h; PPB [18]: Active; solubility at 4 h [19]: 51 µg/mL (≈ 168 µM); CLH [6]: 0.41 mL/min/g; AUC [20]: 10065.32 ng·h/mL; CLH [7]: 5.26 mL/min/g; Cmax [21]: 3390 ng/mL; Cmax [22]: 634 ng/mL; clearance [23]: 58.3 mL/min/kg; blood plasma ratio at 1 h, 1 µM [24]: 0.8 |
| CCS(=O)(=O)c1cc2sc(NC(=O)C3CC3)nc2cc1F | < 4.30 | 4.38 | > 1 |  |
| CC(=O)N(CCCN(C)C)c1nc2ccc(C)cc2s1 |  |  |  | pIC50 [5]: 6.63 |
| O=C(Nc1nc2ccc([N+](=O)[O-])cc2s1)C1CC1 | < 4.30 | 7.40 | > 1200 | CLH [6]: 1.57 mL/min/g; CLH [7]: 3.06 mL/min/g |
| O=C(Nc1nc2ccc(F)cc2s1)C1CC1 | < 4.30 | 5.37 | > 12 |  |
| O=S(=O)(Nc1nc2ccc(C(F)(F)F)cc2s1)C1CC1 | 5.18 | < 4.30 | < 0.13 |  |

| Structure (SMILES) | pIC50 [2] | pIC50 [3] | selectivity ratio [4] | also measured |
| --- | --- | --- | --- | --- |
| O=C(C1CC1)N(CCO)c1nc2ccc(Cl)cc2s1 | < 4.30 | < 4.30 | 1 |  |
| CC(C)c1ccc2nc(NC(=O)C3CC3)sc2c1 | < 4.30 | 5.92 | > 50 |  |
| O=C(Nc1nc2ccc(Cl)cc2s1)C1COC1 | < 4.30 | 5.36 | > 11 |  |
| CC(C)(F)C(=O)Nc1nc2cc(F)c(C(F)(F)F)cc2s1 | < 4.30 | 6.00 | > 50 |  |
| O=C(Nc1nc2c(Cl)cccc2s1)C1CC1 | < 4.30 | < 4.30 |  |  |
| Cc1cc2nc(NC(=O)C3CC3)sc2cc1C(F)(F)F | 4.44 | 4.59 | 1 |  |
| O=C(CC1CC1)Nc1nc2ccc(Cl)cc2s1 | < 4.30 | 5.27 | > 9 |  |
| O=C(Nc1nc2ccc(OC(F)(F)F)cc2s1)C1CC1 | 5.30 | 6.72 | 28 |  |
| Cc1ccc2nc(NC(=O)C3CC3)sc2c1 | < 4.30 | 5.34 | > 11 |  |
| CCc1ccc2nc(NC(=O)C3CC3)sc2c1 | < 4.30 | 6.85 | > 357 | CLH [6]: 10.4 mL/min/g; CLH [7]: 125 mL/min/g |
| O=C(Nc1nc2ccc(Cl)cc2s1)C1CCC1 | < 4.30 | 5.88 | > 38 |  |
| CCOc1ccc2nc(NC(=O)C3CC3)sc2c1 | < 4.30 | 5.60 | > 20 |  |
| CC(C)(F)C(=O)Nc1nc2ccc(C(F)(F)F)cc2s1 | < 4.30 | 6.89 | > 384 |  |
| N#Cc1cc2sc(NC(=O)C3CC3)nc2cc1F | < 4.30 | 5.64 | > 22 |  |
| O=C(Nc1nc2cccc(Cl)c2s1)C1CC1 | < 4.30 | 4.62 | > 2 |  |
| N#Cc1cc2nc(NC(=O)C3CC3)sc2cc1C(F)(F)F | 4.81 | < 4.30 |  |  |
| O=C(Nc1nc2cc(Cl)ccc2s1)C1CC1 | < 4.30 | 6.49 | > 158 |  |
| O=C(Nc1nc2ccc(Cl)cc2s1)C1CCOC1 (stereo unspecified) | < 4.30 | 5.36 | > 11 |  |
| CC(C)(C)c1ccc2nc(NC(=O)C3CC3)sc2c1 | 4.49 | 5.11 | 4 |  |
| CC(C)(C)C(=O)Nc1nc2ccc(Cl)cc2s1 | < 4.30 | 6.02 | > 52 |  |
| CN(C(=O)C1CC1)c1nc2ccc(Cl)cc2s1 | < 4.30 | 4.60 | > 2 |  |
